Data as given in ChEMBL document CHEMBL1126822, “7 alpha-Methyl- and 11 beta-ethoxy-substitution of [125I]-16 alpha-iodoestradiol: effect on estrogen receptor-mediated target tissue uptake” (J Med Chem, 1993).

The molecules below were run against Estrogen receptor (Mus musculus) (UniProt O08537+P19785) (assay: Binding affinity at murine estrogen receptor by [3H]estradiol displacement.).
Format: protein assay
Summary of the method: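 Competitive binding in murine uterine cytoplasmic extracts, incubated 18 h at 0-4 °C with 20 nM [3H]estradiol, with or without competing steroids from 2 nM to 20 μM. RBA = 100 × ratio of competitor to unlabeled estradiol concentration giving 50% competition of specific [3H]estradiol binding. Mean of three experiments with SD.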

Sequence of Estrogen receptor (Mus musculus) (O08537 whole entry, looked up): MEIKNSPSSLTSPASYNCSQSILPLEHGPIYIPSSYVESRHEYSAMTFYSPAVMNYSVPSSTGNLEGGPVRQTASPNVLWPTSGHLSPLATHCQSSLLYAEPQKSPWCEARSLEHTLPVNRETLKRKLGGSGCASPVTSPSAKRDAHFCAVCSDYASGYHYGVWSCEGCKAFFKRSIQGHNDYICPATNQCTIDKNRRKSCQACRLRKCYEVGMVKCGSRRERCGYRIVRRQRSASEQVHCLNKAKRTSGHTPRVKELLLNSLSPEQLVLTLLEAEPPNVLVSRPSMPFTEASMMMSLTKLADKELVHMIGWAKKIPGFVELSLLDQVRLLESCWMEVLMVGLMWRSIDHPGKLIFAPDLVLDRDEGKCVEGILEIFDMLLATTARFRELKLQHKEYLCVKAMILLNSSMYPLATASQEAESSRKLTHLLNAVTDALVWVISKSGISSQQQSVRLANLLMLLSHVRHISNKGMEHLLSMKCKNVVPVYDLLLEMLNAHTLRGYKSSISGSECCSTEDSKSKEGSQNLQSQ
Sequence of Estrogen receptor (Mus musculus) (P19785 whole entry, looked up): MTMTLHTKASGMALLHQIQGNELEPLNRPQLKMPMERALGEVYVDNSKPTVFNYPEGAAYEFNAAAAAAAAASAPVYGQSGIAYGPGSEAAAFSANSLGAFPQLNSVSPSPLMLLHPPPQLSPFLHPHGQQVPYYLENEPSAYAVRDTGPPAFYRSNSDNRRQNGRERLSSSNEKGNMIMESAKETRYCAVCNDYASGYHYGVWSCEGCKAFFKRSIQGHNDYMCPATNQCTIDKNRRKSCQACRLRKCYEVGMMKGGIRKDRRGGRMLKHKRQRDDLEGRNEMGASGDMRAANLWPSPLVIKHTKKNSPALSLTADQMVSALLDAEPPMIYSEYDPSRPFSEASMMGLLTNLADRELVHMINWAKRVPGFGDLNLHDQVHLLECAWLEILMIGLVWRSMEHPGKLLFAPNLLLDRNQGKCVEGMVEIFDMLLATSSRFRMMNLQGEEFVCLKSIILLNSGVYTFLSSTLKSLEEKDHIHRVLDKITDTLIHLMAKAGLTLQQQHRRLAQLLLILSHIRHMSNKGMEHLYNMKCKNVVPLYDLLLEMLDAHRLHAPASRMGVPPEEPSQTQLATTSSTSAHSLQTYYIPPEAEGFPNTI

| SMILES | relative binding affinity (RBA) |
| --- | --- |
| C[C@@H]1Cc2cc(O)ccc2[C@H]2CC[C@]3(C)[C@H](O)[C@H](Cl)C[C@H]3[C@H]12 | 16.6 |
| C[C@@H]1Cc2cc(O)ccc2[C@H]2CC[C@]3(C)[C@H](O)[C@H](Br)C[C@H]3[C@H]12 | 13.6 |
| C[C@@H]1Cc2cc(O)ccc2[C@H]2CC[C@]3(C)[C@@H](O)[C@@H](Br)C[C@H]3[C@H]12 | 7.1 |
| CCO[C@H]1C[C@]2(C)C(=O)[C@H](Cl)C[C@H]2[C@@H]2CCc3cc(O)ccc3[C@H]21 | 0.8 |
| C[C@@H]1Cc2cc(O)ccc2[C@H]2CC[C@]3(C)C(=O)[C@H](Br)C[C@H]3[C@H]12 | 28.4 |
| CO[C@H]1C[C@]2(C)[C@@H](O)[C@H](Br)C[C@H]2[C@@H]2CCc3cc(O)ccc3[C@H]21 | 20 |
| C[C@@H]1Cc2cc(O)ccc2[C@H]2CC[C@]3(C)[C@@H](O)[C@H](Br)C[C@H]3[C@H]12 | 79.1 |
| C[C@@H]1Cc2cc(O)ccc2[C@H]2CC[C@]3(C)[C@@H](O)[C@H](Cl)C[C@H]3[C@H]12 | 71.5 |
| CCO[C@H]1C[C@]2(C)[C@H](O)[C@H](Br)C[C@H]2[C@@H]2CCc3cc(O)ccc3[C@H]21 | 1.1 |
| CCO[C@H]1C[C@]2(C)[C@@H](O)[C@H](Br)C[C@H]2[C@@H]2CCc3cc(O)ccc3[C@H]21 | 16.8 |
| C[C@@H]1Cc2cc(O)ccc2[C@H]2CC[C@]3(C)C(=O)[C@H](Cl)C[C@H]3[C@H]12 | 33.8 |
| CCO[C@H]1C[C@]2(C)C(=O)[C@H](Br)C[C@H]2[C@@H]2CCc3cc(O)ccc3[C@H]21 | 0.8 |
| CCO[C@H]1C[C@]2(C)[C@H](O)[C@H](Cl)C[C@H]2[C@@H]2CCc3cc(O)ccc3[C@H]21 | 0.8 |
| C[C@@H]1Cc2cc(O)ccc2[C@H]2CC[C@]3(C)[C@@H](O)[C@@H](Cl)C[C@H]3[C@H]12 | 4.3 |
| CCO[C@H]1C[C@]2(C)[C@@H](O)[C@@H](Br)C[C@H]2[C@@H]2CCc3cc(O)ccc3[C@H]21 | 0.6 |
| C[C@@H]1Cc2cc(O)ccc2[C@H]2CC[C@]3(C)C(=O)[C@@H](Br)C[C@H]3[C@H]12 | 5.3 |
| CCO[C@H]1C[C@]2(C)[C@@H](O)[C@H](Cl)C[C@H]2[C@@H]2CCc3cc(O)ccc3[C@H]21 | 14.9 |
